NR2E3 ag-1 = agonists of human NR2E3 nuclear receptor; Q9Y5X4; CHO-S Gal4-NCOR/VP16-NR2E3 two-hybrid, luciferase; inhibition of corepressor binding, % at 3.98 µM; 0.35% of 360,000 active; AID 602229;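 active = inhibition above the mean of all tested compounds plus 3 SD, cut at about 70% in these data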;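 note: 0% = DMSO with NR2E3 transfected cells and 100% = cells lacking NR2E3 construct; higher means lower luciferase signal from less NR2E3 corepressor binding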
JMJD2C inh = inhibitors of human GASC-1 (JMJD2C) demethylase | Q9H3R0 | GST-JMJD2C(1-420) H3K9me3 demethylation, DELFIA europium | inhibition, % at 2.35 µM | 0.069% of 330,000 active;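 active = more than half of a compound's replicate wells show inhibition beyond 50%, single wells judged on their own value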;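 note: signal counts dimethyl H3K9 product captured on neutravidin plate; 0% = median of DMSO wells and 100% = 0.3 times that DMSO median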
NR2E3 ag-2 = NR2E3 (human) agonism | inhibition of corepressor binding, % at 4.78 µM | GST-NR2E3/biotin-RetCOR TR-FRET, 1536-well | 0.12% of 320,000 active;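 active = percent inhibition above the cutoff of mean plus 3 SD of all tested compounds, set per screening campaign, cut at about 20% in these data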;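 note: 0% = DMSO wells and 100% = biotin wells as full block of FRET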
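Test system: GST-NR2E3 and biotin-RetCOR proteins | Quantity: 1.35 nM GST-tagged NR2E3 final | Medium: Tris pH 7.5 | Also added: 7 nM biotin-RetCOR | Dosing: Compound at 4.8 µM, single dose | Timing: 5 h at 4 °C | Detection: Time-resolved FRET | Read-out basis: Percent inhibition | Benchmarks: Biotin wells as high control, 0.6% DMSO wells as low control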
697 NFkB inh = lowers PMA/ionomycin-induced NF-kB signal in 697 B cells | 0.33% of 330,000 active | 697 B-cell NF-kB luciferase reporter, 16 h | inhibition, % at 4 µM; in the data active = inhibition above about 35%
GalR3 antag = antagonists of human GalR3. O60755. HEK293 GalR3-CNG cAMP membrane potential fluorescence; galR3 body fused to GalR1 C-terminus. inhibition, % at 3 µM. 0.44% of 360,000 active. AID 651719;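 active = inhibition above the screen-wide average plus 3 SD, cut at about 13% in these data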;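 note: forskolin and galanin both at EC90 stimulate the cells; cAMP rise reported by CNG channel membrane potential dye signal; 0% = forskolin plus galanin with DMSO and 100% = forskolin alone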
Target sequence (O60755 1-299 limits assumed): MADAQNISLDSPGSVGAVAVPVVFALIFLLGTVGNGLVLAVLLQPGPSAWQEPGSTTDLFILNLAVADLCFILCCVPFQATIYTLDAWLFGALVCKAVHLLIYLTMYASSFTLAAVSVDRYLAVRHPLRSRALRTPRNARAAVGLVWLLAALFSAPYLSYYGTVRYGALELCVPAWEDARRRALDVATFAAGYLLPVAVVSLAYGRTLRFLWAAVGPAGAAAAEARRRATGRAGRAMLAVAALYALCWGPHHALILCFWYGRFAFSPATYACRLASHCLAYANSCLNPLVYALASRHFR
Jurkat NFkB inh = lowers PMA/ionomycin-induced NF-kB signal in Jurkat cells. inhibition, % at 4 µM. 0.53% of 330,000 active. PMA/ionomycin-induced NF-kB luciferase reporter, luminescence; in the data active = inhibition above about 50%
GalR3 conf = confirmation of human galanin receptor 3 antagonists. shares compounds with GalR3 antag. inhibition, % at 3 µM. HEK293 GalR3 CNG cAMP biosensor, membrane potential fluorescence; galR3 fused to GalR1 carboxy tail; challenged with forskolin and galanin at EC90. 59% of 1,600 active;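 active = inhibition above the primary screen's cutoff, the mean inhibition of all screened compounds plus 3 SD, cut at about 13% in these data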;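 note: 0% = forskolin plus galanin and 100% = forskolin alone with DMSO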
HEK-CNG parental = counter-screen for GalR3 antagonists: nonspecific agonists in parental HEK-CNG cells. shares compounds with GalR3 antag. activation, % at 3 µM. HEK293-CNG parental cells, cAMP membrane potential fluorescence; normalised: DMSO wells 0%, forskolin wells 100%. AID 652268. 10% of 1,600 active; in the data active = activation above about 1.3%
* hit, by the source's call; · = no result given. The list is not random: actives were taken first. Their share in the collection is about 1.5%.

SMILES	NR2E3 ag-1	JMJD2C inh	NR2E3 ag-2	697 NFkB inh	GalR3 antag	Jurkat NFkB inh	GalR3 conf	HEK-CNG parental
COc1ccc(Cl)cc1NC(=O)C(C)N(C)Cc1cccc(Cl)c1Cl (configuration not stated)	4	0	-1	14	-9	-8	·	·
O=C(COn1nnc2ccc(C(F)(F)F)cc21)Nc1c(Cl)cccc1Cl	11	1	1	13	15*	-2	6	0
COc1ccc(CC(=O)Nc2c(C(=O)N3CCN(c4ccccc4OC)CC3)oc3ccccc23)cc1OC	8	-4	-4	2	-9	18	·	·
Cc1ccc(NC(=O)c2cc3ccccc3o2)cc1S(=O)(=O)N(C)C	-84	·	·	·	2	·	·	·
CCCCC(=O)NC(c1ccc(OC)cc1)c1ccc2cccnc2c1O (configuration not stated)	-8	·	·	·	-5	·	·	·
O=C(O)Cn1ncn(-c2ccc(OC(F)(F)F)cc2)c1=O	15	20	1	10	-2	2	·	·
COc1cccc(CNC(=O)N2CCN(S(=O)(=O)c3ccc(C)cc3)CC2)c1	-2	-1	2	7	-7	-7	·	·
Cc1nc2sc(C#N)c(N)c2c2c1CCCC2	-57	0	9	-4	27*	-10	34*	0
CC(C)(C)CN1CCN(Cc2nc(-c3ccc(F)cc3)cs2)CC1CCO (configuration not stated)	3	4	-2	-67	101*	24	109*	0
N#C/C(=C\c1ccccc1)C(=O)Nc1nncs1	-4	13	-1	17	16*	0	9	0
CC(NC(=O)CNC(=O)c1cccs1)c1cccc(C(F)(F)F)c1 (configuration not stated)	0	-3	·	5	-5	-39	·	·
COc1cc(/C=C/c2ccc3cccc([N+](=O)[O-])c3n2)ccc1OCC(=O)O	-13	-5	-4	-10	67*	-3	66*	0
CCCCNC(=O)N(c1c(N)n(Cc2ccccc2)c(=O)[nH]c1=O)C1CCCC1	-19	-15	0	-5	-3	3	·	·
O=C(CSc1ncc(C(F)(F)F)cc1Cl)NCC1CCCO1 (configuration not stated)	9	-14	-2	-3	13*	-15	2	1
Cc1cccc(C)c1NC(=O)CN(C)C(=O)c1cccc(S(=O)(=O)N2CCN(c3ccc(F)cc3)CC2)c1	11	3	-1	-22	-7	17	·	·
COC(=O)c1ccc(COc2ccccc2/C=N/NC(=O)c2cccnc2)cc1	-20	7	2	1	13*	-20	5	1
COC(=O)C1(C(=O)OC)c2ncccc2N(S(=O)(=O)c2ccc(C)cc2)C1CC(=O)c1ccccc1 (configuration not stated)	·	·	·	·	-7	·	·	·
COC(=O)CCCN=C1SCCN1Cc1ccccc1	6	4	1	13	15*	-4	8	0
O=C(NN1C(=O)/C(=C/C=C/c2ccccc2)SC1=S)c1ccncc1	5	-4	4	9	-4	14	·	·
CCCCn1c(NC(=O)c2ccco2)c(S(=O)(=O)c2ccc(C)cc2)c2nc3ccccc3nc21	-18	29	·	·	-4	·	·	·
COc1ccc(-c2noc(N3CCC(C(=O)Nc4ccc(F)cc4)CC3)n2)cc1	-53	2	2	31	·	18	·	·
Nc1nnc(SCC(=O)NCCOc2ccccc2)s1	-1	-9	1	-2	18*	-28	4	0
CCOC(=O)c1ccc(NC(=O)c2ccc(CN3CCc4ccccc4C3)cc2)cc1	-2	-10	3	-69	71*	35	110*	0
Cc1ccc(C(=O)N2CCCC(CCC(=O)N3CCN(c4ccccn4)CC3)C2)cn1 (configuration not stated)	-4	-15	4	7	13*	11	8	0
COc1cc(/C=N/NC(N)=O)ccc1OCC(=O)Nc1ccc(C)c(C)c1	25	-10	-2	14	24*	1	32*	-1
SMILES	NR2E3 ag-1	JMJD2C inh	NR2E3 ag-2	697 NFkB inh	GalR3 antag	Jurkat NFkB inh	GalR3 conf	HEK-CNG parental
Cc1cccc(-c2nnc(N)s2)c1	-13	-17	-4	-16	13*	-4	2	0
CCCCn1c(NC(C)=O)c(C#N)c2nc3ccccc3nc21	-18	44	5	14	-5	7	·	·
CC(C)(C)c1ccc(C(=O)CC(=O)c2cc(Cl)ccc2O)cc1	-63	-20	-5	-65	-5	10	·	·
CCN(CC)S(=O)(=O)c1ccc2c(c1)N(CC(=O)N1CCCC1)C(=O)CO2	-25	10	-2	6	-8	-3	·	·
O=C1c2cccc(O)c2C(=O)c2c(O)cccc21	·	15	2	-15	·	8	·	·
Cc1cc(C)c(NC(=O)c2ccc(CN3CCc4ccccc4C3)cc2)c(C)c1	-1	60	0	-13	-6	-2	·	·
Cc1cc(Nc2ccc(C)c(Br)c2)n2nc(C)nc2n1	10	0	1	11	2	1	·	·
Cc1ccc2c(c1)C1C3CCC(C3)C1S(=O)N2 (configuration not stated)	-29	4	1	20	18*	9	4	0
COc1ccccc1NC(=O)Cc1nc(CCl)cs1	-1	-4	-2	6	14*	-16	12	0
O=S(=O)(CCNC1CC1)NC1CCCCC1	-29	·	·	·	-4	·	·	·
COc1ccc(SCC(=O)c2cc(C)c(OC(=S)N(C)C)c(C)c2)cc1	-26	-5	0	-50	3	-29	·	·
CC(C)Cc1ccc(CN2CCCC(NC(=O)c3ccnn3C)C2)cc1 (configuration not stated)	-7	-1	-3	-23	32*	8	0	0
O=C(N/N=C/c1c(Cl)cccc1Cl)c1ccc(-n2cnnn2)cc1	-1	0	2	23	2	1	·	·
O=C(NCCc1ccccc1Cl)C1CCC(=O)N(C2CCCCCC2)C1 (configuration not stated)	0	0	-1	-1	0	-4	·	·
